This is an account of results in ChEMBL document CHEMBL1141800, “Xenia diterpenoids from the formosan soft coral Xenia blumi” (2005).

One test relates to P388. The experiment in a line: Cytotoxicity against mouse P388 cells. It is filed as functional. The following applies: read-out: ED50 (the source's name). Summed up: (§1)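 In vitro cytotoxicity assay against cultured HT-29 (human colon adenocarcinoma) and P-388 (mouse lymphocytic leukemia) cells; P-388 line was supplied by an outside academic lab. Potency is reported as ED50 in μg/mL.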

The next test deals with HT-29. The experiment in a line: Cytotoxicity against human HT-29 cells. It is filed as functional. The following applies: read-out: ED50 (the source's name). Summed up:
as §1

In brackets after ≈: the same amount, converted by molar mass.

Turning to `COC(=O)[C@@H]1[C@@H](/C(=C\C=C\C(C)(C)O)COC(C)=O)CC[C@@]2(C)C[C@]1(O)CC[C@H]2O`, the EC50 in the test on P388 and with HT-29 was more than 20 µg/mL throughout.
As for `C=C1CC[C@@H]2O[C@@]2(C)CC[C@@H]2/C(=C\C=C\C(C)(C)O)C(=O)OC[C@@H]12`, the EC50 was determined as 6.9 µg/mL (≈ 20.8 µM) in the test with P388 and 8.6 µg/mL (≈ 25.9 µM) in the test on HT-29.
For `C=C1CC[C@@H]2O[C@@]2(C)CC[C@@H]2C([C@@H](OC(C)=O)[C@H](C=C(C)C)OC(C)=O)=CO[C@H](OC(C)=O)[C@@H]12`, in that order: more than 20 µg/mL and more than 20 µg/mL.
For `C=C1CC(=O)/C=C(/C)CC[C@@H]2/C(=C/C=C/C(C)(C)O)C(=O)OC[C@@H]12`, in that order: 0.2 µg/mL (≈ 0.605 µM) and 0.5 µg/mL (≈ 1.51 µM).
With `C=C1CC[C@H](O)C(=C)CC[C@@H]2/C(=C\C=C\C(C)(C)O)COC(=O)[C@@H]12`, the EC50 amounted to 3.7 µg/mL (≈ 11.1 µM) with P388 and 4.9 µg/mL (≈ 14.7 µM) in the test with HT-29.
For `C=C1CC[C@@](C)(C=O)CC[C@@H]2/C(=C\C=C\C(C)(C)O)COC(=O)[C@@H]12`, in that order: 3.3 µg/mL (≈ 9.93 µM) and 4.6 µg/mL (≈ 13.8 µM).
For the compound `C=C1CC[C@@H]2O[C@@]2(C)CC[C@@H]2/C(=C/C=C/C(C)(C)O)C(=O)OC[C@@H]12`, the EC50 in the test with P388 was found to be 4.7 µg/mL (≈ 14.1 µM); in the test on HT-29, 5.6 µg/mL (≈ 16.8 µM).
For `C=C1CC/C=C(\C)CC[C@@H]2/C(=C/C=C/C(C)(C)O)C(=O)OC[C@@H]12`, in that order: more than 20 µg/mL and 8.7 µg/mL (≈ 27.5 µM).
